In the library only some 2.1% were active in any assay of this set; here they are far more common.
LMPTP block – blocks human LMPTP phosphatase. inhibition, % at 20 µM. P24666. hit rate 0.22% among 360,000. AID 651560. recombinant LMPTP-A, OMFP fluorogenic substrate, fluorescence intensity;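 active = compounds that cut the enzyme signal by at least half of the control window in the single-dose screen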
Target sequence (P24666 whole entry, looked up): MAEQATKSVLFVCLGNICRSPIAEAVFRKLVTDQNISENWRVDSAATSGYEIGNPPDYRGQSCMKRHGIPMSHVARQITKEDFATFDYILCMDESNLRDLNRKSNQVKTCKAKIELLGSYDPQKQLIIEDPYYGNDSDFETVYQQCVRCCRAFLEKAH
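Test system: LMPTP-A, protein tyrosine phosphatase of low molecular weight; Input: 0.625 nM enzyme; Incubation: 50 min dark incubation at room temperature; Signal: endpoint fluorescence intensity from OMFP dephosphorylation; Read-out basis: % inhibition versus control wells.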
STEP block – blocks human striatal-enriched tyrosine phosphatase; P54829; recombinant STEP, OMFP fluorogenic substrate, fluorescence; inhibition, % at 20 µM; hit rate 0.25% among 360,000; AID 588621;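 active = inhibition at 20 µM, scaled per plate between control wells, above about 37%, limit read from the data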
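Also added – OMFP at 25 µM · Test system – STEP tyrosine phosphatase · Technique – FITC-channel fluorescence of OMFP product · Schedule – 20 min at room temperature, dark · Evaluation – control-normalized % inhibition with plate pattern correction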
DNMT1 block – inhibitors of human DNMT1 | inhibition (reported as % activation of signal), % at 10 µM | P26358 | DNMT1 molecular beacon, Hinp1I cleavage, fluorescence | hit rate 0.83% among 360,000; in the data active = inhibition above about 50%
SUMO1 PPI mod – modulators of human SUMO1-mediated protein-protein interactions; hit rate 0.33% among 360,000; P63165; SUMO1 binding to a labelled peptide, TR-FRET, 1 h; inhibition, % at 20 µM; AID 602429; in the data active = inhibition above about 37%
Target sequence (P63165 whole entry, looked up): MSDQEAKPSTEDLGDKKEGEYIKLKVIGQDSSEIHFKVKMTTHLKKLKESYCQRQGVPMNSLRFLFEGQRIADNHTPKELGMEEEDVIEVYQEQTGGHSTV
Scp-1 inhibitor – blocks human Scp-1 phosphatase activity; Q9GZU7; Recombinant Scp1, phosphopeptide, malachite green phosphate absorbance; inhibition, % at 20 µM; hit rate 0.88% among 340,000;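 active = inhibition above about 50% at 20 µM, limit read from the data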
Target sequence (Q9GZU7 76-261 limits assumed): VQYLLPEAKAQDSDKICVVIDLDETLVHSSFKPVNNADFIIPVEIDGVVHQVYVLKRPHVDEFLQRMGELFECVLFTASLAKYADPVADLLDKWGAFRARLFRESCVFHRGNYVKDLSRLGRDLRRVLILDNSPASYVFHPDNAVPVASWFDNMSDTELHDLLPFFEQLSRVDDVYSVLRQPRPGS
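Test system – truncated SCP-1 phosphatase (76-261aa) · Reagent – Phosphorylated 17-residue peptide substrate · Incubation – 45 min room-temperature reaction, 5 min colour, 30 min stabiliser · Detection – colorimetric phosphate reagent with accelerator and stabiliser, absorbance at 630 nm · Measure – % inhibition at 20 µM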
GRK2 inh – inhibitors of human GRK2 displacing RNA aptamer | bead flow cytometry, FAM-aptamer displacement from GRK2 | inhibition of aptamer binding, % at 10 µM | hit rate 0.59% among 330,000 | AID 488847;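 active = inhibition of aptamer binding above 40%, roughly 3 SD of noise, on plates passing a quality check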;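 note: median bead fluorescence of bound FAM aptamer so fluorescent compounds give negative values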
Scp-1 conf – confirmation of human Scp-1 phosphatase inhibitors; shares compounds with Scp-1 inhibitor; recombinant SCP-1 catalytic domain, phosphate release, malachite green absorbance; inhibition, % at 20 µM; hit rate 61% among 2,500; AID 540281
Scp-1 MG ctr – interferes with malachite green readout, flagging false Scp-1 hits; Colorimetric interference counterscreen, malachite green absorbance 630 nm; 2,500 tested, under 10 active; apparent inhibition (interference), % at 20 µM; shares compounds with Scp-1 inhibitor;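 note: compounds added after enzyme reaction finished so only phosphate colour detection is probed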
Scp1 DSF – binds human Scp-1, shifting its melting temperature. Recombinant SCP1, Sypro Orange thermal shift Tm. shares compounds with Scp-1 inhibitor. thermal shift relative to vanadate control, % at 40 µM. AID 540329. hit rate 25% among 1,500;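 active = substances whose mean melting-temperature shift, as a percentage of the reference inhibitor's shift, reaches about 5.3%, limit read from the data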
Each line names hits and unclear results; the compound was inactive in the other large screens (follow-up assays come after a bar, where shown).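 Rule for the calls, unless noted: active = inhibition of at least 30% at 20 µM; inactive = the rest.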

O=C(CCCCn1c(=O)[nH]c2ccsc2c1=O)NCc1ccc2c(c1)OCO2	none
Cc1ccc(C(=O)N2CCN(S(=O)(=O)c3cc(Br)ccc3Br)CC2)o1	Scp-1 inhibitor 67.6 | Scp-1 conf inactive | Scp-1 MG ctr inactive
Cn1nnnc1Sc1ncnc2scc(-c3ccccc3C(F)(F)F)c12	Scp-1 inhibitor 54.9 | Scp-1 conf inactive | Scp-1 MG ctr inactive
C[C@H](CO)N1C[C@H](C)[C@@H](CN(C)Cc2ccncc2)OCCCC[C@H](C)Oc2ccc(NC(=O)CCCN(C)C)cc2C1=O	none (no result: Scp-1 inhibitor, GRK2 inh)
O=C(Nc1ccc(Oc2ccc(Br)cc2)cc1)C1=CC=CN2CCS(=O)(=O)N=C12	none
C=CCn1c(COc2ccccc2F)nnc1SCC(=O)NC(=O)NCc1ccco1	Scp-1 inhibitor 91.5 | Scp-1 conf 65.4 | Scp-1 MG ctr inactive | Scp1 DSF inactive
COc1ccc(C(CNS(=O)(=O)c2ccc(F)cc2)N2CCN(C)CC2)cc1 (stereo not drawn)	none
CCc1nc2c(OCc3c(C)noc3C)cccn2c1N(C=O)Cc1ccc(OC)cc1	none (no result: Scp-1 inhibitor, GRK2 inh)
COc1cc(/C=C2\SC(=S)N(CCCCC(=O)O)C2=O)ccc1OS(=O)(=O)c1ccc(C)cc1	Scp-1 inhibitor 51 | Scp-1 conf 48 | Scp-1 MG ctr inactive | Scp1 DSF 15
CCC(=O)Oc1ccc2c(C)cc(=O)oc2c1C(=O)c1ccccc1	none
Cc1nnc(N2C(=O)c3oc4ccccc4c(=O)c3C2c2ccco2)s1 (stereo not drawn)	Scp-1 inhibitor 60 | Scp-1 conf 42 | Scp-1 MG ctr inactive | Scp1 DSF inactive
C[n+]1ccccc1Nc1cc([N+](=O)[O-])ccc1N	Scp-1 inhibitor 69 | Scp-1 conf 87 | Scp-1 MG ctr inactive | Scp1 DSF inactive
COc1cccc(NC(=O)c2cc(-c3ccco3)nc3ccccc23)c1	Scp-1 inhibitor 66 | Scp-1 conf 31 | Scp-1 MG ctr inactive | Scp1 DSF inactive
COc1ccc2nc(COC(=O)c3cccs3)c(C(C)=O)[n+]([O-])c2c1	Scp-1 inhibitor 103 | Scp-1 conf inactive | Scp-1 MG ctr inactive
CCOC(=O)/C=C1\CN(Cc2cc(OC)c(OC)c(OC)c2)S(=O)(=O)c2ccccc21	none
NS(=O)(=O)c1ccc(N/N=C/c2ccccc2C(=O)O)c([N+](=O)[O-])c1	none
Cc1c(F)cccc1NC(=O)CCCCCC1NC(=O)NC1C (stereo not drawn)	none | Scp-1 conf inactive | Scp-1 MG ctr inactive
CCn1c(SCC(=O)N/N=C/C(C)=C\c2ccco2)nnc1-c1ccccc1	Scp-1 inhibitor 76 | Scp-1 conf 60 | Scp-1 MG ctr inactive | Scp1 DSF inactive
COc1ccccc1N(CC(=O)Nc1ccc2c(c1)OCO2)S(=O)(=O)c1ccccc1	Scp-1 inhibitor 99 | Scp-1 conf inactive | Scp-1 MG ctr inactive
Oc1ccc(N=Nc2ccccc2)o1	none
CCOC(=O)C1CCN(C(=O)CNC(=O)c2nn(-c3ccc(OC)cc3)c(=O)c3ccccc23)CC1	none
COc1ccc(N(C(=O)CNC(=O)c2cccs2)C(C(=O)NCC2CCCO2)c2ccccc2)cc1OC (stereo not drawn)	none
C[C@H](CO)N1C[C@H](C)[C@@H](CN(C)C(=O)Nc2ccc(C(F)(F)F)cc2)Oc2ccc(NS(=O)(=O)c3cn(C)cn3)cc2C1=O	Scp-1 inhibitor 73 | Scp-1 conf inactive | Scp-1 MG ctr inactive
O=C(COc1ncnc2sccc12)N1CCN(C(=O)c2ccco2)CC1	SUMO1 PPI mod 47, Scp-1 inhibitor 92 | Scp-1 conf 64 | Scp-1 MG ctr inactive | Scp1 DSF inactive
CCn1c(/C=C/Nc2ccccc2)[n+](CC)c2ccc(Cl)cc21	none
CCOCc1nnc(NC(=O)c2ccco2)s1	none
C[C@H](CO)N1C[C@H](C)[C@@H](CN(C)Cc2ccc(Cl)c(Cl)c2)Oc2c(NC(=O)c3ccncc3)cccc2C1=O	Scp-1 inhibitor 54 | Scp-1 conf inactive | Scp-1 MG ctr inactive
CCn1c(SCC(=O)N/N=C/C(C)=C/c2ccco2)nnc1-c1ccccc1	Scp-1 inhibitor 88 | Scp-1 conf 50 | Scp-1 MG ctr inactive | Scp1 DSF inactive
CN(C)CC#CCOC(c1ccccc1)c1ccccc1	none
CCN(Cc1ccncc1)C(=O)c1cc(Br)cc(Br)c1O	none
O=C(CNS(=O)(=O)c1ccc(Br)cc1Cl)OCC(=O)N1CCCC1=O	none | Scp-1 conf inactive | Scp-1 MG ctr inactive
O=C(O)c1ccc2c(=O)n3c(nc2c1)/C(=C/c1ccc(Cl)c(Cl)c1)CC3	Scp-1 inhibitor 55.0 | Scp-1 conf inactive | Scp-1 MG ctr inactive
CCOC(=O)c1ccc(NC(=O)CSc2nnc(-c3cccs3)n2CC)cc1	none
COc1ccc(CCNC(=O)c2cc(-c3ccco3)nc3ccccc23)cc1	Scp-1 inhibitor 87 (no result: LMPTP block, STEP block, DNMT1 block, SUMO1 PPI mod) | Scp-1 conf 73 | Scp-1 MG ctr inactive | Scp1 DSF inactive
CSc1n[nH]c(NCc2ccc(C)cc2)n1	Scp-1 inhibitor 55 | Scp-1 conf inactive | Scp-1 MG ctr inactive
Cc1ccccc1-c1cc(C(=O)NCc2ccco2)nn1CC1CC(c2cccc([N+](=O)[O-])c2)=NO1 (stereo not drawn)	none
CCOc1ccc(C(=O)Nc2cc(-c3nc4ccccc4[nH]3)ccc2C)cc1[N+](=O)[O-]	none
CCOc1ccccc1OCCCC(=O)NNC(=O)c1ccc(F)cc1	Scp-1 inhibitor 59 | Scp-1 conf inactive | Scp-1 MG ctr inactive
O=C(Nc1ccccc1F)c1cc(-c2ccco2)nc2ccccc12	Scp-1 inhibitor 68 | Scp-1 conf 51 | Scp-1 MG ctr inactive | Scp1 DSF inactive
Cc1cc(OCC[N+]2(C)CCCCC2)nc2ccccc12	Scp-1 inhibitor 102 | Scp-1 conf 90 | Scp-1 MG ctr inactive | Scp1 DSF inactive
CN(C(=O)COC(=O)c1ccc2c(c1)OCO2)C1CCCCC1	none
Cc1ccc(S(=O)(=O)N(C)C[C@@H]2Oc3ccc(NS(=O)(=O)c4ccccc4)cc3CC(=O)N([C@@H](C)CO)C[C@H]2C)cc1	Scp-1 inhibitor 50 (no result: GRK2 inh) | Scp-1 conf inactive | Scp-1 MG ctr inactive
CCOc1ccc(Br)cc1C(=O)N/N=C/c1ccc([N+](=O)[O-])cc1	Scp-1 inhibitor 81 | Scp-1 conf 32 | Scp-1 MG ctr inactive | Scp1 DSF inactive
CCCN(C(=O)c1cc2c(s1)CCC2)c1c(N)n(Cc2ccccc2)c(=O)[nH]c1=O	DNMT1 block 53, Scp-1 inhibitor 53 | Scp-1 conf 46 | Scp-1 MG ctr inactive | Scp1 DSF inactive
CC(NC(=O)COc1cc(=O)n(C)c2ccccc12)c1ccc2c(c1)OCCO2 (stereo not drawn)	none | Scp-1 conf inactive | Scp-1 MG ctr inactive
CCC(C)[C@H](NC(=O)NCc1ccc(S(N)(=O)=O)cc1)C(=O)O (stereo partly drawn)	none
O=C(O)CN1C(=O)/C(=C2\C(=O)N(Cc3ccccc3Cl)c3ccccc32)SC1=S	STEP block 52, Scp-1 inhibitor 82 | Scp-1 conf 62 | Scp-1 MG ctr inactive | Scp1 DSF 16
